Experimental data from ChEMBL document CHEMBL1123634, “Design, synthesis, and testing of potential antisickling agents. 10. (2,2-Dimethylchroman-6-yl)alkanoic acids” (1987).

Columns and labels:
Format in all cases: functional
Homo sapiens [1] = species on record: Homo sapiens; experiment: Antigelling activity expressed as ratio of soluble sickle hemoglobin (HbS) of compound (g/dL) and that of control at 40 mM concentration
Summary of the method: (§1)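 Hofrichter-type solubility assay: HbS (final around 24 g/100 mL) incubated with drug at 5, 10, 20 and 40 mM, dithionite as deoxygenant. Drugs taken up as sodium salts (2 equiv NaHCO3) in 0.15 M phosphate buffer pH 7.4, 0.18 M stock, some with N-methylpiperazine added for solubility. Each spin run includes a no-drug dHbS control and a 40 mM phenylalanine control. Ratio is soluble HbS with drug (g/dL) over soluble HbS control (g/dL). Values are averages of duplicate runs.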

Homo sapiens [2] = species on record: Homo sapiens; experiment: Antigelling activity expressed as ratio of soluble sickle hemoglobin (HbS) of compound (g/dL) and that of control at 5 mM concentration.; summary of the method: as §1
Homo sapiens [3] = species on record: Homo sapiens; experiment: Antigelling activity expressed as ratio of soluble sickle hemoglobin (HbS) of compound (g/dL) and that of control at 10 mM concentration; summary of the method: as §1
Homo sapiens [4] = species on record: Homo sapiens; experiment: Antigelling activity expressed as ratio of soluble sickle hemoglobin (HbS) of compound (g/dL) and that of control at 20 mM concentration; summary of the method: as §1
Homo sapiens [5] = species on record: Homo sapiens; experiment: Antigelling activity expressed as ratio of soluble sickle hemoglobin (HbS) of compound (g/dL) and that of control at 20 mM concentration.; summary of the method: as §1
Homo sapiens [6] = species on record: Homo sapiens; experiment: Antigelling activity expressed as ratio of soluble sickle hemoglobin (HbS) of compound (g/dL) and that of control at 5 mM concentration; summary of the method: as §1
Homo sapiens [7] = species on record: Homo sapiens; experiment: Antigelling activity expressed as ratio of soluble sickle hemoglobin (HbS) of compound (g/dL) and that of control at 40 mM concentration.; summary of the method: as §1
Homo sapiens [8] = species on record: Homo sapiens; experiment: Antigelling activity expressed as ratio of soluble sickle hemoglobin (HbS) of compound (g/dL) and that of control at 10 mM concentration.; summary of the method: as §1

SMILES	Activity (Homo sapiens [1])	Activity (Homo sapiens [2])	Activity (Homo sapiens [3])	Activity (Homo sapiens [4])	Activity (Homo sapiens [5])	Activity (Homo sapiens [6])	Activity (Homo sapiens [7])	Activity (Homo sapiens [8])
CC(C(=O)O)c1ccc2c(c1)CCC(C)(C)O2 (configuration not stated)	1.21	1.011	1.028	1.095	–	–	–	–
CC1(C)CCc2cc(CCC(=O)O)ccc2O1	1.297	1.045	1.077	1.164	–	–	–	–
CC(=O)OC(C/C(C)=C/C(=O)O)c1ccc2c(c1)CCC(C)(C)O2 (configuration not stated)	1.188	1.01	1.03	–	1.085	–	–	–
CC1(C)CCc2cc(CCCC(=O)O)ccc2O1	1.299	–	1.086	1.144	–	1.052	–	–
CC(C)(Oc1ccc(Cl)cc1)C(=O)O [CLOFIBRIC ACID]	–	1.018	1.064	1.155	–	–	1.302	–
N[C@@H](Cc1ccccc1)C(=O)O [PHENYLALANINE]	1.178	–	–	–	1.093	1.036	–	1.048
Cc1ccc(C)c(OCCCC(C)(C)C(=O)O)c1 [GEMFIBROZIL]	1.234	–	–	1.117	–	1.04	–	1.073
CC1(C)CCc2cc(C(=O)O)ccc2O1	–	–	1.043	1.108	–	1.044	1.226	–
